Experimental data published in ChEMBL document CHEMBL5724801, “EUbOPEN Chemogenomics Library - Multiplex” (2024).
Values joined by “and” are separate entries in the source; they are usually repeats but may differ in a detail not shown here. Identical values can stand only once.

System: U2OS
Test: Multiplex assay against U2OS
Type: toxicity, cell-based
Conditions: human
Summary of the method: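 Live cells were stained at seeding with Hoechst33342, BioTracker Green Microtubule Cytoskeleton Dye, MitoTracker Red and Annexin V Alexa Fluor 680, then imaged on a CQ1 microscope at 37°C and 5% CO2 after compound addition. CellPathfinder machine-learning gating split cells into Hoechst high-intensity objects or normal cells. Normal cells were split into healthy, pyknosed or fragmented nuclei, and pyknosed cells into mitotic or apoptotic. Tubulin, mitochondrial-mass and membrane-permeability phenotypes are per cents of healthy-nucleus cells.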

[1] = 12 h, 1 µM, compound concentration 1 uM
[2] = 12 h, 10 µM, compound concentration 10 uM
[3] = 24 h, 1 µM, compound concentration 1 uM
[4] = 24 h, 10 µM, compound concentration 10 uM
[5] = 48 h, 1 µM, compound concentration 1 uM
[6] = 48 h, 10 µM, compound concentration 10 uM

Compound: CCC(=N\O)/C(C)=C/c1ccc(F)cc1 [A-079]
- Population Apoptotic (%) [1]: 48.57% and 40.91%
- Population Fragmented Nuclei (%) [1]: 1.07% and 0%
- Population Healthy Nuclei (%) [1]: 91.47% and 83.94%
- Population Hoechst High Intensity Objects (%) [1]: 0%
- Population Membrane Permeable-Phenotype (%) [1]: 0.47% and 1.74%
- Population Mitochondria Different-Phenotype (%) [1]: 0% and 11.3%
- Population Mitotic Cells (%) [1]: 51.43% and 59.09%
- Population Normal (%) [1]: 100%
- Population Pyknosed Nuclei (%) [1]: 7.46% and 16.06%
- Population Tubulin-Different-Phenotype (%) [1]: 0.47% and 1.74%
- Population Apoptotic (%) [2]: 36.67% and 36.84%
- Population Fragmented Nuclei (%) [2]: 3.39% and 2.96%
- Population Healthy Nuclei (%) [2]: 88.14% and 82.96%
- Population Hoechst High Intensity Objects (%) [2]: 0%
- Population Membrane Permeable-Phenotype (%) [2]: 1.6% and 0.89%
- Population Mitochondria Different-Phenotype (%) [2]: 0% and 4.46%
- Population Mitotic Cells (%) [2]: 63.33% and 63.16%
- Population Normal (%) [2]: 100%
- Population Pyknosed Nuclei (%) [2]: 8.47% and 14.07%
- Population Tubulin-Different-Phenotype (%) [2]: 0.64% and 0.89%
- Total Cell Count [2]: 354 and 135
- Population Apoptotic (%) [3]: 36.36% and 42.86%
- Population Fragmented Nuclei (%) [3]: 0.47% and 0.53%
- Population Healthy Nuclei (%) [3]: 90.89% and 88.24%
- Population Hoechst High Intensity Objects (%) [3]: 0%
- Population Membrane Permeable-Phenotype (%) [3]: 0.86% and 1.82%
- Population Mitochondria Different-Phenotype (%) [3]: 0% and 3.03%
- Population Mitotic Cells (%) [3]: 63.64% and 57.14%
- Population Normal (%) [3]: 100%
- Population Pyknosed Nuclei (%) [3]: 8.63% and 11.23%
- Population Tubulin-Different-Phenotype (%) [3]: 0.17% and 0.61%
- Population Apoptotic (%) [4]: 43.18% and 38.1%
- Population Fragmented Nuclei (%) [4]: 2.04% and 1.9%
- Population Healthy Nuclei (%) [4]: 88.96% and 84.81%
- Population Hoechst High Intensity Objects (%) [4]: 0%
- Population Membrane Permeable-Phenotype (%) [4]: 0.46% and 2.99%
- Population Mitochondria Different-Phenotype (%) [4]: 0% and 8.21%
- Population Mitotic Cells (%) [4]: 56.82% and 61.9%
- Population Normal (%) [4]: 100%
- Population Pyknosed Nuclei (%) [4]: 9% and 13.29%
- Population Tubulin-Different-Phenotype (%) [4]: 0.23% and 0.75%
- Population Apoptotic (%) [5]: 43.75% and 67.74%
- Population Fragmented Nuclei (%) [5]: 3.57% and 1.19%
- Population Healthy Nuclei (%) [5]: 86.9% and 89.55%
- Population Hoechst High Intensity Objects (%) [5]: 0%
- Population Membrane Permeable-Phenotype (%) [5]: 0.29% and 1.67%
- Population Mitochondria Different-Phenotype (%) [5]: 0.1% and 3%
- Population Mitotic Cells (%) [5]: 56.25% and 32.26%
- Population Normal (%) [5]: 100%
- Population Pyknosed Nuclei (%) [5]: 9.52% and 9.25%
- Population Tubulin-Different-Phenotype (%) [5]: 0.2% and 1%
- Population Apoptotic (%) [6]: 34.57% and 41.18%
- Population Fragmented Nuclei (%) [6]: 3.23% and 2.2%
- Population Healthy Nuclei (%) [6]: 88.86% and 85.35%
- Population Hoechst High Intensity Objects (%) [6]: 0%
- Population Membrane Permeable-Phenotype (%) [6]: 0.55% and 1.72%
- Population Mitochondria Different-Phenotype (%) [6]: 0.11% and 5.58%
- Population Mitotic Cells (%) [6]: 65.43% and 58.82%
- Population Normal (%) [6]: 100%
- Population Pyknosed Nuclei (%) [6]: 7.92% and 12.45%
- Population Tubulin-Different-Phenotype (%) [6]: 0.33% and 0%

Compound: CCCn1c(=O)c2[nH]c(C3CCCC3)nc2n(CCC)c1=O [1,3-DIPROPYL-8-CYCLOPENTYLXANTHINE [DPCPX]]
- Population Apoptotic (%) [1]: 87% and 93%
- Population Fragmented Nuclei (%) [1]: 25% and 15%
- Population Healthy Nuclei (%) [1]: 64% and 72%
- Population Hoechst High Intensity Objects (%) [1]: 1% and 0%
- Population Membrane Permeable-Phenotype (%) [1]: 1% and 7%
- Population Mitochondria Different-Phenotype (%) [1]: 3% and 4%
- Population Mitotic Cells (%) [1]: 12% and 6%
- Population Normal (%) [1]: 98% and 100%
- Population Pyknosed Nuclei (%) [1]: 9% and 12%
- Population Tubulin-Different-Phenotype (%) [1]: 1% and 5%
- Total Cell Count [1]: 250 and 125
- Population Apoptotic (%) [2]: 68% and 100%
- Population Fragmented Nuclei (%) [2]: 30% and 21%
- Population Healthy Nuclei (%) [2]: 60% and 69%
- Population Hoechst High Intensity Objects (%) [2]: 2% and 3%
- Population Membrane Permeable-Phenotype (%) [2]: 5% and 6%
- Population Mitochondria Different-Phenotype (%) [2]: 1% and 9%
- Population Normal (%) [2]: 97% and 96%
- Population Pyknosed Nuclei (%) [2]: 9% and 8%
- Population Tubulin-Different-Phenotype (%) [2]: 3%
- Total Cell Count [2]: 206 and 96
- Population Apoptotic (%) [3]: 83% and 87%
- Population Fragmented Nuclei (%) [3]: 24% and 13%
- Population Healthy Nuclei (%) [3]: 68% and 74%
- Population Hoechst High Intensity Objects (%) [3]: 3% and 2%
- Population Membrane Permeable-Phenotype (%) [3]: 5% and 8%
- Population Mitochondria Different-Phenotype (%) [3]: 3%
- Population Mitotic Cells (%) [3]: 16% and 12%
- Population Normal (%) [3]: 96% and 97%
- Population Pyknosed Nuclei (%) [3]: 7% and 11%
- Population Tubulin-Different-Phenotype (%) [3]: 4%
- Total Cell Count [3]: 261 and 138
- Population Apoptotic (%) [4]: 89% and 100%
- Population Fragmented Nuclei (%) [4]: 27% and 21%
- Population Healthy Nuclei (%) [4]: 64% and 71%
- Population Hoechst High Intensity Objects (%) [4]: 2% and 4%
- Population Membrane Permeable-Phenotype (%) [4]: 7% and 3%
- Population Mitochondria Different-Phenotype (%) [4]: 0% and 3%
- Population Mitotic Cells (%) [4]: 10% and 0%
- Population Normal (%) [4]: 97% and 95%
- Population Pyknosed Nuclei (%) [4]: 8% and 6%
- Population Tubulin-Different-Phenotype (%) [4]: 0%
- Total Cell Count [4]: 234 and 120
- Population Apoptotic (%) [5]: 86% and 92%
- Population Fragmented Nuclei (%) [5]: 20% and 17%
- Population Healthy Nuclei (%) [5]: 69%
- Population Hoechst High Intensity Objects (%) [5]: 1% and 2%
- Population Membrane Permeable-Phenotype (%) [5]: 3% and 8%
- Population Mitochondria Different-Phenotype (%) [5]: 1% and 4%
- Population Mitotic Cells (%) [5]: 13% and 8%
- Population Normal (%) [5]: 98% and 97%
- Population Pyknosed Nuclei (%) [5]: 10% and 13%
- Population Tubulin-Different-Phenotype (%) [5]: 2% and 3%
- Total Cell Count [5]: 364 and 196
- Population Apoptotic (%) [6]: 77% and 100%
- Population Fragmented Nuclei (%) [6]: 24% and 19%
- Population Healthy Nuclei (%) [6]: 62% and 73%
- Population Hoechst High Intensity Objects (%) [6]: 2% and 3%
- Population Membrane Permeable-Phenotype (%) [6]: 4% and 5%
- Population Mitochondria Different-Phenotype (%) [6]: 1% and 3%
- Population Mitotic Cells (%) [6]: 22% and 0%
- Population Normal (%) [6]: 97% and 96%
- Population Pyknosed Nuclei (%) [6]: 12% and 6%
- Population Tubulin-Different-Phenotype (%) [6]: 3% and 0%
- Total Cell Count [6]: 322 and 165
